DNA FID counter: compounds displacing fluorescent DNA intercalator, primary screen, artefact control for HCV NS3 helicase inhibitor project, biochemical, FID fluorescence; DNA fluorescent intercalator displacement; inhibition, % at 7.9 µM; 290,000 compounds, 0.17% hits; AID 1845, 2009; in the data active = inhibition above about 37%;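 note: higher means more ethidium bromide displaced from hairpin DNA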
MEKK3 PB1 HTS: modulators of MEKK3-MEK5 PB1 binding, primary screen, biochemical, wildtype MEKK3, multiplex bead flow cytometry, Alexa488-MEK5; bead-based flow cytometry, Alexa488-MEK5 binding to MEKK3; actives lie on both sides; 0 = blocked by unlabeled MEK5, 100 = vehicle; binding response (% of control), % at 10 µM; 290,000 compounds, 1.4% hits; AID 1529, 2009;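 active = binding response more than 3 SD above or below the average of its plate-row segment, actives on both sides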;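 note: Alexa488 bead fluorescence after subtracting the streptavidin-only scavenger bead signal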
Target sequence (Q99759 whole entry, looked up): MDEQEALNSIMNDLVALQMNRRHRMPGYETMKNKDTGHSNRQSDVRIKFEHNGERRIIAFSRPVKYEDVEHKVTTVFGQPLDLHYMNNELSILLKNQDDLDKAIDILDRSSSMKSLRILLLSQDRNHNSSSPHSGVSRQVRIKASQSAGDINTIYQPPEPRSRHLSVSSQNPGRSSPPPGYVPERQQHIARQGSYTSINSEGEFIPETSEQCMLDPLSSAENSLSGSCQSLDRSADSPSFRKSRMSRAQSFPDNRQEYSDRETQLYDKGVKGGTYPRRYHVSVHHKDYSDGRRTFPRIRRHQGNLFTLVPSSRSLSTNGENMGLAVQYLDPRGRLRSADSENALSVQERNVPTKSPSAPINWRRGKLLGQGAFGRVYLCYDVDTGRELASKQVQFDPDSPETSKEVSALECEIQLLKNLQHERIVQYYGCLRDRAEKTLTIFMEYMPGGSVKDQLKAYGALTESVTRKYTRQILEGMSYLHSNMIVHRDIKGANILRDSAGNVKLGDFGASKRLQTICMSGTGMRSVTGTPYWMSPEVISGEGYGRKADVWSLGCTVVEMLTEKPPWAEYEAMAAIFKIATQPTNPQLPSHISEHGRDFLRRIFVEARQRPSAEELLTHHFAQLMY
MEKK2 WT-MEK5: modulators of MEK5 binding to wildtype MEKK2, primary screen, biochemical, multiplex bead flow cytometry, Alexa488-MEK5; Mitogen-activated protein kinase kinase kinase 2 (Homo sapiens), Q9Y2U5; AID 1531, 2009; 290,000 compounds, 1.1% hits; binding response (% of control), % at 10 µM; Alexa488-MEK5 binding to MEKK2 WT; actives lie on both sides; in the data active = binding response below about 67% or above about 130%
T cruzi inh: inhibitors of intracellular T. cruzi growth, primary screen, luminescence, NIH3T3 host cells | T. cruzi beta-gal in NIH3T3, 90 h | inhibition, % (concentration not given with the values) | 300,000 compounds, 1.4% hits;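 active = mean inhibition across valid replicates above about 55%, limit read from the data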;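 note: signal also drops with host cell toxicity which is not excluded here; higher percent means less beta-gal luminescence so fewer parasites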
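Assay system: NIH/3T3 host cells with β-galactosidase reporter T. cruzi; input: 5,000 host fibroblasts per well; compound: single 50 nL compound addition per well in DMSO; timing: ≥90 h infection period, 3 h prior cell attachment; measured by: GalScreen β-gal luminescence, detergent lysis, 60 min; evaluation: percent inhibition of parasite-derived β-gal signal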
MEKK2 mut-MEK5: MEK5 binding signal on mutant MEKK2 PB1, primary screen, biochemical, multiplex bead flow cytometry, Alexa488-MEK5 | Alexa488-MEK5 binding to MEKK2 mutant | percent response, % at 10 µM | 290,000 compounds, 0.35% hits; in the data active = percent response above about 24%, passing the limit was not always enough
HCV NS3 hel inh: inhibitors of HCV NS3 helicase, primary screen, biochemical, Cy5 molecular beacon fluorescence; Hepatitis C virus NS3 helicase; NS3 helicase DNA unwinding; inhibition, % at 10.9 µM; 290,000 compounds, 0.56% hits;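 active = inhibition above the mean of all tested compounds plus 3 SD, set per campaign, cut at about 35% in these data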
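Test system: hepatitis C virus NS3 helicase domain fragment enzyme. Also added: annealed dual-labelled DNA beacon duplex, ATP-started. Timing: 60 min unwinding reaction at 25 °C after ATP addition. Technique: Cy5 fluorescence. Measure: % inhibition of unwinding.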
Numbers stand for hits; i = inactive; nt = not tested or not shown; [ ] = dose if it differs, or a comment. A selection: hits, their analogues and other compounds. The true share with any hit is near 4.1%.

SMILES | DNA FID counter | MEKK3 PB1 HTS | MEKK2 WT-MEK5 | T cruzi inh | MEKK2 mut-MEK5 | HCV NS3 hel inh
CC1(C(=O)OCC(=O)Nc2nc(-c3ccc(F)c(F)c3)cs2)CC1(Cl)Cl (configuration not stated) | i | i | i | i | i | i
CCOC(=O)c1c(-c2ccc(F)cc2)csc1NC(=O)C1CC=CCC1C(=O)O (configuration not stated) | i | i | i | i | i | i
Cc1nn(CCCC(=O)NCCCN2CCN(C)CC2)c(=O)c2c1sc1ccccc12 | i | i | i | i | i | i
CCOC(=O)N1CCN(Cc2ccc3c(c2)OCO3)CC1 | i | i | i | i | i | i
O=C(C1CCCN(Cc2cccc(Cl)c2)C1)N1CCCCC1 (configuration not stated) | i | i | i | 66 | i | i
CCOC(=O)Cc1csc(NS(=O)(=O)c2ccc([N+](=O)[O-])cc2)n1 | i | i | i | i | i | i
CCOC(=O)c1sc(NC(=O)c2ccc(S(=O)(=O)N(C)C)cc2)cc1C | i | i | i | 65 | i | i
N#CC1=C(N)NC(SCc2ccc(Br)cc2)=C(C#N)C12CCCCC2 | i | i | i | 66 | i | i
CC(C)(C)C1CCc2[nH]c3ccccc3c(=O)c2C1 (configuration not stated) | i | i | i | 59 | i | i
COc1ccc(C(=O)C2CCCN(Cc3cccc4c3OCO4)C2)cc1OC (configuration not stated) | i | i | i | 62 | i | i
C#CCOCCOCCOCCNc1nc(N2CCOCC2)nc(N2CCN(C(=O)[C@H](Cc3cc4ccccc4[nH]3)n3cc([C@@H](N)CC(C)C)nn3)CC2)n1 | i | i | i | i | i | i
COc1ccc(S(=O)(=O)/N=C2\C=C(Nc3ccc(O)cc3)C(=O)c3ccccc32)cc1 | i | i | i | 67 | i | i
Cc1cccc(NC(=S)NC(=O)/C=C/c2ccco2)c1 | i | i | i | i | i | i
Cc1ccc(C2CC(c3cccs3)=NN2C(=O)CSc2nc(=O)n3ccc(C)cc3n2)cc1 (configuration not stated) | nt | nt | nt | 60 | nt | nt
CCN(CC)c1ccc(N=Cc2cc(Br)ccc2O)cc1 | i | i | i | 61.1 | i | i
C/C(=N\NC(=O)c1ccc(Cl)c(Cl)c1)c1ccccn1 | i | i | i | 60 | i | i
Cc1c(/C=N/Nc2nc3ccccc3[nH]2)c2ccccc2n1C | i | i | 168 | 56 | i | i
Cc1ccc(NC2=C(N3CCCCC3)C(=O)c3ccccc3C2=O)cc1 | i | i | i | 66 | i | i
O=C(Nc1ccccn1)c1cccc(S(=O)(=O)N2CCCC2)c1 | i | 82.0[inhibitor] | i | i | i | i
C=CCn1c(SCC(=O)NCC2CCCO2)nc2scc(-c3ccco3)c2c1=O (configuration not stated) | i | i | i | i | i | i
CCOc1ccccc1NC(=O)Cn1c(=O)n(-c2ccccc2)c(=O)c2oc3ccccc3c21 | i | i | 5.0 | i | i | i
CCCc1cc(=O)oc2cc(OCC(=O)Nc3ccc(S(N)(=O)=O)cc3)ccc12 | i | i | i | i | i | i
Cc1ccc(/C=N\NC(=O)c2ccc3c(c2)OCO3)o1 | i | i | i | i | i | i
Cc1ccc(NS(=O)(=O)c2cccc3nsnc23)cc1[N+](=O)[O-] | i | i | i | i | i | i
Cc1ccc(CNC(=O)CCC2CCCN(Cc3c(C)nn(C(C)C)c3C)C2)o1 (configuration not stated) | i | i | i | 67 | i | i
SMILES | DNA FID counter | MEKK3 PB1 HTS | MEKK2 WT-MEK5 | T cruzi inh | MEKK2 mut-MEK5 | HCV NS3 hel inh
CCN(CC)CCNC(=O)c1cc2c(=O)n(C)c3ccccc3c2s1 | i | i | i | i | i | i
Cc1cc2oc(=O)cc(CN3CCCCC3C)c2cc1Cl (configuration not stated) | i | i | i | i | i | i
CS(=O)(=O)c1ccccc1C(=O)Nc1cccc(-c2nc3ccccc3o2)c1 | i | i | i | i | i | i
Cc1cc(N2CCCCC2)nc(NCc2ccccc2)n1 | i | i | i | 56 | i | i
COc1cc(OC)c2c(-c3ccccc3)cc(=O)oc2c1C(CC(=O)N1CCCC1)c1ccc2c(c1)OCO2 (configuration not stated) | nt | i | i | i | i | nt
COc1cccc2sc(Nc3nc(-c4ccncc4)cs3)nc12 | i | i | i | 76 | i | i
C/C(=N/NC(N)=S)c1ccc(Br)s1 | i | i | i | 61 | i | i
COc1cc(OC)c(OC)cc1/C=C1\CCC/C(=C\c2cc(OC)c(OC)cc2OC)C1=O | i | i | i | 59 | i | i
Cc1ccc(-c2cc(C(=O)NN3CCOCC3)c3cc(Br)ccc3n2)o1 | i | i | i | i | i | i
C=CCn1cc(/C=N/Nc2nc3ccccc3[nH]2)c2ccccc21 | i | i | 232 | i | i | i
CCc1ccc(O)c(N=Cc2ccccc2O)c1 | i | i | i | i | i | i
C=CCNC(=O)/C(=C/c1cccc([N+](=O)[O-])c1)NC(=O)c1ccco1 | i | i | i | i | i | i
COc1ccc2c(c1)C(C)=CC(C)(C)N2S(=O)(=O)c1ccc(Br)cc1 | i | i | i | 67.1 | i | i
COc1cc(C2SCC(=O)N2CCCN(C)C)cc(OC)c1OC (configuration not stated) | i | i | i | 61 | i | i
C/C(=N\NC(=O)c1ccc(Cl)c(Cl)c1)c1ccc(Br)s1 | i | i | i | 70 | i | i
CCOC(=O)N1CCN(CC(O)COCCC23CC4CC(CC(C4)C2)C3)CC1 (configuration not stated) | i | i | i | 67.9 | i | i
Cc1cccc(Cn2nnc3c2C(=O)c2ccccc2C3=O)c1 | i | i | i | 61 | i | i
CCN(CC(=O)Nc1c(F)cccc1F)C(=O)c1ccc(N2C(=O)c3ccccc3C2=O)cc1 | nt | nt | nt | i | nt | nt
CC1CCCN(C(=O)Cn2nnc(-c3ccccc3F)n2)C1 (configuration not stated) | i | i | i | i | i | i

Bioassay records from PubChem.
